# According to ChEMBL document CHEMBL4402601, “Discovery of a Silicon-Containing Pan-Genotype Hepatitis C Virus NS5A Inhibitor” (J Med Chem, 2020):
# Experiments:
# [1] = Half life in mouse at 2 mg/kg, iv by UPLC-MS/MS analysis; assay type: ADME, organism-based; details: in vivo
# Outline: (§1)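 Overnight-fasted mice dosed iv once at 2 mg/kg. Vehicle was 2:2:96 (v/v) alcohol : Tween 80 : glucose injection diluted 2.5 times with 10% glucose injection. Plasma concentration measured by UPLC-MS/MS.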
# [2] = Tmax in dog at 5 mg/kg, po by UPLC-MS/MS analysis; assay type: ADME, organism-based, Canis lupus familiaris; details: in vivo
# Hepatitis C virus [3] = test: Resistance index, ratio of EC50 for Hepatitis C virus subtype 1a H77 subgenomic replicon expressing NS5A Q30K mutant infected in human HuH7 cells to EC50 for Hepatitis C virus subtype 1a H77 subgenomic replicon expressing NS5A infected in human HuH7 cells; assay type: functional, Hepacivirus hominis
# Hepatitis C virus [4] = test: Antiviral activity against Hepatitis C virus subtype 1a H77 subgenomic replicon expressing NS5A Y93C mutant infected in human HuH7 cells assessed as reduction in viral replication incubated for 3 days by luciferase reporter gene assay; assay type: functional, organism-based, Hepacivirus hominis; details: subtype 1a H77, Huh-7, 72 h
# Outline: (§2)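 NS5A resistance-associated variants introduced into GT1a-H77 or GT1b-Con1 replicons. In transient assays, each variant replicon was electroporated into a Huh-7-derived cell line. Inhibition measured as drop in luciferase signal. Percent inhibition computed per concentration; EC50 from 4-parameter logistic nonlinear fit. Fold resistance is variant EC50 relative to the matching reference replicon.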
# [5] = Drug distribution in mouse plasma at 10 mg/kg, po incubated for 0.5 hrs by UPLC-MS/MS analysis; assay type: ADME, organism-based
# Outline: (§3)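 Oral dosing in mice and rats; compound measured in plasma and liver by UPLC-MS/MS at each time point, n = 3 (mean ± SD). LPR is mean liver concentration divided by mean plasma concentration.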
# [6] = Cmax in dog at 5 mg/kg, po by UPLC-MS/MS analysis; assay type: ADME, organism-based, Canis lupus familiaris; design: dose 5 mg/kg, route oral; details: in vivo
# [7] = Ratio of drug distribution in rat liver to drug distribution in rat plasma measured after 0.5 hrs by UPLC-MS/MS analysis; assay type: ADME, cell-free; outline: as §3
# [8] = Ratio of drug distribution in mouse liver to drug distribution in mouse plasma measured after 24 hrs by UPLC-MS/MS analysis; assay type: ADME, cell-free; outline: as §3
# [9] = Clearance in mouse plasma at 2 mg/kg, iv by UPLC-MS/MS analysis; assay type: ADME, organism-based; outline: as §1
# Hepatitis C virus [10] = test: Antiviral activity against Hepatitis C virus subtype 1b Con1 replicon expressing NS5A Y93H mutant infected in human HuH7 cells assessed as reduction in viral replication incubated for 3 days by luciferase reporter gene assay; assay type: functional, organism-based, Hepacivirus hominis; details: subtype 1b Con1, Huh-7, 72 h; outline: as §2
# Hepatitis C virus [11] = test: Antiviral activity against Hepatitis C virus subtype 1b Con1 replicon expressing NS5A L31W mutant infected in human HuH7 cells assessed as reduction in viral replication incubated for 3 days by luciferase reporter gene assay; assay type: functional, organism-based, Hepacivirus hominis; details: subtype 1b Con1, Huh-7, 72 h; outline: as §2
# [12] = Drug distribution in rat plasma at 10 mg/kg, po incubated for 8 hrs by UPLC-MS/MS analysis; assay type: ADME, organism-based; outline: as §3
# [13] = Drug distribution in mouse plasma at 10 mg/kg, po incubated for 3 hrs by UPLC-MS/MS analysis; assay type: ADME, organism-based; outline: as §3
# [14] = Toxicity in mouse assessed as effect on hematological parameters at 300 mg/kg, po administered for 14 days and measured on day 14; assay type: organism-based; details: in vivo, 336 h
# Outline: (§4)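 Mice randomised after acclimation into two groups of 5 males and 5 females. Compound at 300 mg/kg or vehicle alone given once daily by oral gavage for 14 days. Clinical signs observed daily. Body weight and food intake recorded on day 1, then twice weekly. Animals killed after the 14th dose.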
# Hepatitis C virus [15] = test: Antiviral activity against Hepatitis C virus subtype 1b Con1 replicon expressing NS5A P32L mutant infected in human HuH7 cells assessed as reduction in viral replication incubated for 3 days by luciferase reporter gene assay; assay type: functional, organism-based, Hepacivirus hominis; details: subtype 1b Con1, Huh-7, 72 h; outline: as §2
# Hepatitis C virus [16] = test: Resistance index, ratio of EC50 for Hepatitis C virus subtype 1a H77 subgenomic replicon expressing NS5A L31M mutant infected in human HuH7 cells to EC50 for Hepatitis C virus subtype 1a H77 subgenomic replicon expressing NS5A infected in human HuH7 cells; assay type: functional, Hepacivirus hominis; outline: as §2
# Hepatitis C virus [17] = test: Antiviral activity against Hepatitis C virus subtype 3a subgenomic replicon expressing NS5A infected in human HuH7 cells assessed as reduction in viral replication incubated for 3 days by luciferase reporter gene assay; assay type: functional, organism-based, Hepacivirus hominis; details: Huh-7, 72 h
# Outline: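 HCV replicon cell assay; inhibition of replication read as decrease in luciferase signal. Percent inhibition computed at each compound concentration; EC50 (pM) from nonlinear regression fit to a 4-parameter logistic equation. Values are means of triplicate wells, with each experiment run at least twice.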
# [18] = Metabolic stability in rat liver microsomes assessed as compound remaining at 1 uM incubated for 60 mins by UPLC-MS/MS analysis; assay type: ADME, Microsome; details: read-out: Stability
# Outline: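 Pooled mouse, rat or human liver microsomes (0.5 mg/mL) with 1 μM compound, 1 mM NADPH, 5 mM MgCl₂ and 100 mM potassium phosphate pH 7.4. Pre-incubated 5 min at 37 °C, started with NADPH, then run 60 min at 37 °C. Quenched with ice-cold acetonitrile containing internal standard; parent remaining measured by UPLC-MS/MS.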
# [19] = Tmax in mouse at 10 mg/kg, po by UPLC-MS/MS analysis; assay type: ADME, organism-based; details: in vivo
# Outline: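 Mice fasted overnight, given a single 10 mg/kg oral dose in 2:2:96 (v/v) alcohol:Tween 80:glucose injection. Plasma concentrations measured by UPLC-MS/MS.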
# Hepatitis C virus [20] = test: Antiviral activity against Hepatitis C virus subtype 5a subgenomic replicon expressing NS5A infected in human HuH7 cells assessed as reduction in viral replication incubated for 3 days by luciferase reporter gene assay; assay type: functional, organism-based, Hepacivirus hominis; details: Huh-7, 72 h
# [21] = Drug distribution in mouse liver at 10 mg/kg, po incubated for 3 hrs by UPLC-MS/MS analysis; assay type: ADME, organism-based; details: read-out: Drug uptake; outline: as §3
# [22] = Toxicity in mouse assessed as reduction in body weight at 300 mg/kg, po administered for 14 days and measured on day 14; assay type: organism-based; details: in vivo, 336 h; outline: as §4
# Hepatitis C virus [23] = test: Resistance index, ratio of EC50 for Hepatitis C virus subtype 1a H77 subgenomic replicon expressing NS5A M28T mutant infected in human HuH7 cells to EC50 for Hepatitis C virus subtype 1a H77 subgenomic replicon expressing NS5A infected in human HuH7 cells; assay type: functional, Hepacivirus hominis
# Hepatitis C virus [24] = test: Antiviral activity against Hepatitis C virus subtype 2a subgenomic replicon expressing NS5A infected in human HuH7 cells assessed as reduction in viral replication incubated for 3 days by luciferase reporter gene assay; assay type: functional, organism-based, Hepacivirus hominis; details: Huh-7, 72 h
# Hepatitis C virus [25] = test: Resistance index, ratio of EC50 for Hepatitis C virus subtype 1b Con1 subgenomic replicon expressing NS5A Y93H mutant infected in human HuH7 cells to EC50 for Hepatitis C virus subtype 1b Con1 subgenomic replicon expressing NS5A infected in human HuH7 cells; assay type: functional, Hepacivirus hominis
# [26] = Toxicity in mouse assessed as effect on hepatological parameters at 300 mg/kg, po administered for 14 days and measured on day 14; assay type: organism-based; details: in vivo, 336 h; outline: as §4
# Hepatitis C virus [27] = test: Antiviral activity against Hepatitis C virus subtype 1a H77 subgenomic replicon expressing NS5A Y93N mutant infected in human HuH7 cells assessed as reduction in viral replication incubated for 3 days by luciferase reporter gene assay; assay type: functional, organism-based, Hepacivirus hominis; details: subtype 1a H77, Huh-7, 72 h; outline: as §2
# Hepatitis C virus [28] = test: Antiviral activity against Hepatitis C virus subtype 1a H77 subgenomic replicon expressing NS5A Q30E mutant infected in human HuH7 cells assessed as reduction in viral replication incubated for 3 days by luciferase reporter gene assay; assay type: functional, organism-based, Hepacivirus hominis; details: subtype 1a H77, Huh-7, 72 h; outline: as §2
compound,measurement,setting,value
COC(=O)N[C@H](C(=O)N1CCC[C@H]1C(=O)Nc1ccc([C@@H]2CC[C@@H](c3ccc(NC(=O)[C@@H]4CCCN4C(=O)[C@@H](NC(=O)OC)[C@@H](C)OC)cc3)N2c2cc(F)c(N3CC[Si](C)(C)CC3)c(F)c2)cc1)[C@@H](C)OC,half-life,[1],12.2 h
same,Tmax,[2],5.3 h
same,Ratio EC50,Hepatitis C virus [3],30.5
same,EC50,Hepatitis C virus [4],> 0.25 nM
same,concentration at 0.5 h,[5],160 ng/mL
same,Cmax,[6],395 ng/mL
same,Kp at 0.5 h,[7],2.7
same,Kp at 24 h,[8],17.9
same,clearance,[9],1.67 mL/min/kg
same,EC50,Hepatitis C virus [10],0.0204 nM
same,EC50,Hepatitis C virus [11],0.0191 nM
same,concentration at 8 h,[12],16.4 ng/mL
same,concentration at 3 h,[13],308 ng/mL
same,Activity,[14],Non-Toxic
same,EC50,Hepatitis C virus [15],0.00164 nM
same,Ratio EC50,Hepatitis C virus [16],9.9
same,EC50,Hepatitis C virus [17],0.003 nM
same,"remaining at 1 h, 1 µM",[18],76.3%
same,Tmax,[19],7.3 h
same,EC50,Hepatitis C virus [20],0.0016 nM
same,concentration at 3 h,[21],1580 ng/g
same,Activity,[22],Non-Toxic
same,Ratio EC50,Hepatitis C virus [23],1.9
same,EC50,Hepatitis C virus [24],0.00038 nM
same,Ratio EC50,Hepatitis C virus [25],12.2
same,Activity,[26],Non-Toxic
same,EC50,Hepatitis C virus [27],> 0.25 nM
same,EC50,Hepatitis C virus [28],0.216 nM
